This note sets out measurements from ChEMBL document CHEMBL4396885, “Thioether-based 2-aminobenzamide derivatives: Novel HDAC inhibitors with potent in vitro and in vivo antitumor activity” (Eur J Med Chem, 2019).

Test [1] deals with A549. Briefly: Antiproliferative activity against human A549 cells assessed as growth inhibition at 8 uM after 72 hrs by CCK-8 assay relative to control. Conditions: A549, 72 h, read-out: GI. The class given is functional.
For the next test, the system named is NIH3T3. The experiment in a line: Cytotoxicity against mouse NIH/3T3 cells assessed as reduction in cell viability after 72 hrs by CCK-8 assay. The class given is cell-based. Conditions: NIH3T3, 72 h.
A further test deals with Histone deacetylase. The experiment in a line: Inhibition of HDAC in human HeLa cell nuclear extract assessed as decrease in deacetylation of FLUOR DE LYS Green substrate preincubated for 10 mins followed by substrate addition and measured after 30 mins by fluorescence based assay. The class given is cell-free.
The subject of test [2] is HCT-116. Briefly: Antiproliferative activity against human HCT116 cells assessed as decrease in cell viability after 72 hrs by CCK-8 assay. The class given is functional, cell-based. Conditions: HCT-116, 72 h. An outline of the steps:
(§1)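 Cells grown to 70–85% confluence (A375, A549, HCT116 in RPMI1640; HeLa, SMMC7721 in DMEM; 10% FBS, 37 °C, 5% CO2), seeded 4000/well, dosed after 12 h across a concentration range, incubated 72 h, then CCK-8 for 1 h; absorbance at 450 nm. IC50 as mean ± SD of three separate experiments.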

Test [3] deals with SMMC-7721. The experiment in a line: Antiproliferative activity against human SMMC7721 cells assessed as growth inhibition at 8 uM after 72 hrs by CCK-8 assay relative to control. The class given is functional. Conditions: SMMC-7721, 72 h, read-out: GI.
For the next test, the target named is Histone deacetylase 2 (Homo sapiens, UniProt Q92769). The experiment in a line: Inhibition of recombinant human HDAC2 assessed as decrease in deacetylation of FLUOR DE LYS Green substrate preincubated for 10 mins followed by substrate addition and measured after 30 mins by fluorescence based assay.
The subject of test [4] is HeLa. The experiment in a line: Antiproliferative activity against human HeLa cells assessed as growth inhibition at 8 uM after 72 hrs by CCK-8 assay relative to control. The class given is functional. Conditions: read-out: GI.
Another test deals with Histone deacetylase 1 (Homo sapiens, UniProt Q13547). The experiment in a line: Inhibition of recombinant human His tagged HDAC1 expressed in baculovirus infected insect cells assessed as decrease in deacetylation of FLUOR DE LYS Green substrate preincubated for 10 mins followed by substrate addition and measured after 30 mins by fluorescence based assay.
The test system of test [5] is HCT-116. The experiment in a line: Antiproliferative activity against human HCT116 cells assessed as growth inhibition at 8 uM after 72 hrs by CCK-8 assay relative to control. Format: functional. The note with it: HCT-116, 72 h, read-out: GI.
Test [6] concerns the target Histone deacetylase 3/NCoR1 (Homo sapiens, UniProt O15379). The experiment in a line: Inhibition of recombinant human HDAC3/NCOR1 assessed as decrease in deacetylation of FLUOR DE LYS SIRT1 substrate preincubated for 10 mins followed by substrate addition and measured after 30 mins by fluorescence based assay. Format: protein-complex assay.
In test [7] the test system is HCT-116. The experiment in a line: Antiproliferative activity against human HCT116 cells assessed as growth inhibition at 2 uM after 72 hrs by CCK-8 assay relative to control. The class given is functional. Conditions: HCT-116, 72 h, read-out: GI.
Test [8] concerns A-375. Briefly: Antiproliferative activity against human A375 cells assessed as growth inhibition at 2 uM after 72 hrs by CCK-8 assay relative to control. Conditions: A-375, 72 h, read-out: GI. The class given is functional.
Test [9] relates to A549. Briefly: Antiproliferative activity against human A549 cells assessed as decrease in cell viability after 72 hrs by CCK-8 assay. Format: functional, cell-based. The note with it: A549, 72 h. Put shortly: as §1
Test [10] has as its system HeLa. The experiment in a line: Antiproliferative activity against human HeLa cells assessed as decrease in cell viability after 72 hrs by CCK-8 assay. Format: functional, cell-based. Put shortly:
as §1

In test [11] the test system is A-375. The experiment in a line: Antiproliferative activity against human A375 cells assessed as decrease in cell viability after 72 hrs by CCK-8 assay. The class given is functional, cell-based. Conditions: A-375, 72 h. Put shortly: as §1
Test [12] concerns HeLa. Briefly: Antiproliferative activity against human HeLa cells assessed as growth inhibition at 2 uM after 72 hrs by CCK-8 assay relative to control. The note with it: read-out: GI. Format: functional.
Test [13] addresses T1, Protein deacetylase HDAC6 (Homo sapiens, UniProt Q9UBN7).
T1 sequence (Q9UBN7 whole entry): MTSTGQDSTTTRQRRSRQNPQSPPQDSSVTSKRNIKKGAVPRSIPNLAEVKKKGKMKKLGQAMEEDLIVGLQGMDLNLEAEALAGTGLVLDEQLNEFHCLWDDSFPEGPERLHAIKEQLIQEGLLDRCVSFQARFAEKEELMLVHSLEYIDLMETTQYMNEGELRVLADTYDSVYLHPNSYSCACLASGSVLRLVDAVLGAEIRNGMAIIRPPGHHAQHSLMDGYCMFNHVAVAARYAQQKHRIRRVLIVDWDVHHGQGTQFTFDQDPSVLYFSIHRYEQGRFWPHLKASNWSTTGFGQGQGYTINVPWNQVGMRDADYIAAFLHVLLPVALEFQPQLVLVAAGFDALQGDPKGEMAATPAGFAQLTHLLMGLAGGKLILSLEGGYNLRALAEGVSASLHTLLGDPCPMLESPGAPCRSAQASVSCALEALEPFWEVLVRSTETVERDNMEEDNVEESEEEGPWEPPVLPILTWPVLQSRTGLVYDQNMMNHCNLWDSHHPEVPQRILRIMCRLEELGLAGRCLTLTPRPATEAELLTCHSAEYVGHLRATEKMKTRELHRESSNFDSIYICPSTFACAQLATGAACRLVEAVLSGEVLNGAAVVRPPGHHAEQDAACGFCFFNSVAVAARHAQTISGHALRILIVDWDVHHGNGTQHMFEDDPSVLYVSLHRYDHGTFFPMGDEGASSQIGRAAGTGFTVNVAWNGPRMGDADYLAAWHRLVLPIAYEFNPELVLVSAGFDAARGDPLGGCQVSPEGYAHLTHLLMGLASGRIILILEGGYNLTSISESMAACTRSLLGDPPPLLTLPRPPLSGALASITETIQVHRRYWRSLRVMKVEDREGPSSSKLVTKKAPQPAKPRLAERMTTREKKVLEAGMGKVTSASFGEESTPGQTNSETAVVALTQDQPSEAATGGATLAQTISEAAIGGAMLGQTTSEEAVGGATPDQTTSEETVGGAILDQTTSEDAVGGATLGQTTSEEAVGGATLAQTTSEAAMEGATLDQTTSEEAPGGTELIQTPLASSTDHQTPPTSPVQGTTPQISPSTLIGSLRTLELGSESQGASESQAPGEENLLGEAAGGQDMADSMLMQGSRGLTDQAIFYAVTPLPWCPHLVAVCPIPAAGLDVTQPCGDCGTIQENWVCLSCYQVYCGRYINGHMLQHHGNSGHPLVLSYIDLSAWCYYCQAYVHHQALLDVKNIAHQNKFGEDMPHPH
The experiment in a line: Inhibition of recombinant human His tagged HDAC6 expressed in baculovirus infected insect cells assessed as decrease in deacetylation of FLUOR DE LYS SIRT1 substrate by measuring decrease in fluorescence preincubated for 10 mins followed by substrate addition and measured after 30 mins by fluorescence based assay.

For test [14], the system named is A549. The experiment in a line: Antiproliferative activity against human A549 cells assessed as growth inhibition at 2 uM after 72 hrs by CCK-8 assay relative to control. Format: functional. The note with it: A549, 72 h, read-out: GI.
Test [15] has as its system A-375. The experiment in a line: Antiproliferative activity against human A375 cells assessed as growth inhibition at 8 uM after 72 hrs by CCK-8 assay relative to control. The class given is functional. The note with it: A-375, 72 h, read-out: GI.
Test [16] concerns SMMC-7721. Briefly: Antiproliferative activity against human SMMC7721 cells assessed as decrease in cell viability after 72 hrs by CCK-8 assay. Conditions: SMMC-7721, 72 h. Format: functional, cell-based. An outline of the steps:
as §1

A further test deals with T2, Histone deacetylase 8 (Homo sapiens, UniProt Q9BY41).
T2 sequence (Q9BY41 whole entry): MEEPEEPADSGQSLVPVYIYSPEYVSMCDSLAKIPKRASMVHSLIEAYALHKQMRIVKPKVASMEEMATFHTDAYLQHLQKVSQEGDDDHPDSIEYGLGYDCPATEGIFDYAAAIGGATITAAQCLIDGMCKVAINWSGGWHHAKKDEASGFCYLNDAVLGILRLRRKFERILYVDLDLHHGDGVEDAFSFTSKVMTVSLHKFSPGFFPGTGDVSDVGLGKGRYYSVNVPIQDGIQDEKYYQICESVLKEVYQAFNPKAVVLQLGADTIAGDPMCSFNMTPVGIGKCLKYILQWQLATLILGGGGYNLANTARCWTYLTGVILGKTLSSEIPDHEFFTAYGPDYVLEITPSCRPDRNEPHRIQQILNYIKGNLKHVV
The experiment in a line: Inhibition of recombinant human HDAC8 assessed as decrease in deacetylation of FLUOR DE LYS substrate preincubated for 10 mins followed by substrate addition and measured after 30 mins by fluorescence based assay.

The test system of test [17] is SMMC-7721. The experiment in a line: Antiproliferative activity against human SMMC7721 cells assessed as growth inhibition at 2 uM after 72 hrs by CCK-8 assay relative to control. Conditions: SMMC-7721, 72 h, read-out: GI. The class given is functional.

Sequence of Histone deacetylase 3/NCoR1 (O15379 whole entry): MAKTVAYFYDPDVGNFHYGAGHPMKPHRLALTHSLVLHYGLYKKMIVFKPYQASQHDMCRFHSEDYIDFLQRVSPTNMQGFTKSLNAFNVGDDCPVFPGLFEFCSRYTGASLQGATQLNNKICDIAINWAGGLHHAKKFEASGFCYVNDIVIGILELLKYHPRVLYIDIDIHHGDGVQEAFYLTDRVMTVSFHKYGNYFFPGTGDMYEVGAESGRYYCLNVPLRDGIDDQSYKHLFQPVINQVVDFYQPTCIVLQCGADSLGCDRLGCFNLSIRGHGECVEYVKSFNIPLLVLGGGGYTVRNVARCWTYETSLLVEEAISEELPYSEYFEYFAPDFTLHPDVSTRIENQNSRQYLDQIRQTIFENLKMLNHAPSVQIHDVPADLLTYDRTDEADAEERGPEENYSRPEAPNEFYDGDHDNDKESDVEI
Sequence of Histone deacetylase 3/NCoR1 (O75376 whole entry, further chain): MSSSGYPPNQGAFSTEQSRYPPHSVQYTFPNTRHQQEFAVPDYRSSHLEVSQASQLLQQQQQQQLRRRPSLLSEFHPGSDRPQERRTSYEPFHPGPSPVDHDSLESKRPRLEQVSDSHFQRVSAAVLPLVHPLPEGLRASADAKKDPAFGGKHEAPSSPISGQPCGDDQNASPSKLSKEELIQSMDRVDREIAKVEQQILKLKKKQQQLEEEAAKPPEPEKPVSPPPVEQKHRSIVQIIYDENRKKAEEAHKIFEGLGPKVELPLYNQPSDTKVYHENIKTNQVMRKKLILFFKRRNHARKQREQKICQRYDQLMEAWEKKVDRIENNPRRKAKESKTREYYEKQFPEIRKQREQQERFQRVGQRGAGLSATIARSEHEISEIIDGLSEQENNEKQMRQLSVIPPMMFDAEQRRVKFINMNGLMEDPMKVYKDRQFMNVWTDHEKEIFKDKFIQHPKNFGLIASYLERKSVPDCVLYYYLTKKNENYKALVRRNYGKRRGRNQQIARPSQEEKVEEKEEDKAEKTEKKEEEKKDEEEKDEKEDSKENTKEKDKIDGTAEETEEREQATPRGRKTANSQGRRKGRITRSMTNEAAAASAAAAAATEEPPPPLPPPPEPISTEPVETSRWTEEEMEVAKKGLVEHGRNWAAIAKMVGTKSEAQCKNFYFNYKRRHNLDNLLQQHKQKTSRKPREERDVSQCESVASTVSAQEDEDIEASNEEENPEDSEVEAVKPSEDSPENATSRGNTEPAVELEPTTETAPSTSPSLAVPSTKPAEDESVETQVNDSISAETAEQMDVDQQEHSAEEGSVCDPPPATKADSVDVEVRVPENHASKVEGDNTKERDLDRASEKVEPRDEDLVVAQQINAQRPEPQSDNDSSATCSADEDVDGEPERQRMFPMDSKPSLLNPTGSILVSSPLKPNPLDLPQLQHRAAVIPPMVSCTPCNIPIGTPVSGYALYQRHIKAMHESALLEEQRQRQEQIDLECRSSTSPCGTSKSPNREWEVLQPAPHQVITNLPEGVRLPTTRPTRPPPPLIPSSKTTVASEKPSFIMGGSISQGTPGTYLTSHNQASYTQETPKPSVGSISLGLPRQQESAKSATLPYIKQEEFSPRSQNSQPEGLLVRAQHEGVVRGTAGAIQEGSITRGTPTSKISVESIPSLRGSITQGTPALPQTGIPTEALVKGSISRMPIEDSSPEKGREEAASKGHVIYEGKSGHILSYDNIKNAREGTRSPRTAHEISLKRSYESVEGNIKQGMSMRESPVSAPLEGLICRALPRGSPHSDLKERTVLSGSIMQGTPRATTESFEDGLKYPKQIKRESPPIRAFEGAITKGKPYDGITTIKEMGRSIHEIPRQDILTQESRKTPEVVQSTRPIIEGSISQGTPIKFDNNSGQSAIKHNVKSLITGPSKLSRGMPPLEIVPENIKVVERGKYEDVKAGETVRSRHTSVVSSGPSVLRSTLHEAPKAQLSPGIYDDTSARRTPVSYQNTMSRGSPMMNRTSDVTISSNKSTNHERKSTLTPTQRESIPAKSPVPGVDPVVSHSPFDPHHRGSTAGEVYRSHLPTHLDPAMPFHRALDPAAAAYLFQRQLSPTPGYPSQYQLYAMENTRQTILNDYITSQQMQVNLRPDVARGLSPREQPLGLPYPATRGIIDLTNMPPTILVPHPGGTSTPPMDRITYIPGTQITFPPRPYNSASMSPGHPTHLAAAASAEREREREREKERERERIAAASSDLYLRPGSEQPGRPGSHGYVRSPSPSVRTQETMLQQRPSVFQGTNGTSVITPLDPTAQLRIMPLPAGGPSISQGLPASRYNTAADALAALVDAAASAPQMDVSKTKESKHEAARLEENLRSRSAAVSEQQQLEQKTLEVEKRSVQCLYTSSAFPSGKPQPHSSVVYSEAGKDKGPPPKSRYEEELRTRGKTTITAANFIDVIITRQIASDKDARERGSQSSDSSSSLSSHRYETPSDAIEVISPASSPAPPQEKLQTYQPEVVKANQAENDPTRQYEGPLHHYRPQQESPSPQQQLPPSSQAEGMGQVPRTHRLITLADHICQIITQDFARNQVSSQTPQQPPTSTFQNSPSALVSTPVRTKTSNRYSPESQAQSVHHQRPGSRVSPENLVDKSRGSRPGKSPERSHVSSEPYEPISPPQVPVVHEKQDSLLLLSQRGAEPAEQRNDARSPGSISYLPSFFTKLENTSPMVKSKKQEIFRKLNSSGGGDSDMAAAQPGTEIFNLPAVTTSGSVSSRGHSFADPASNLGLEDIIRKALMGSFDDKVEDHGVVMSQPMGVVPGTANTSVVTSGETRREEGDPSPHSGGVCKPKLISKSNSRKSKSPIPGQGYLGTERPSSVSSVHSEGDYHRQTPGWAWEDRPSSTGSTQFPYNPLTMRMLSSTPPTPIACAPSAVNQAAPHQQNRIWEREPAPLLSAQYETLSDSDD
Sequence of Histone deacetylase 1 (Q13547 whole entry): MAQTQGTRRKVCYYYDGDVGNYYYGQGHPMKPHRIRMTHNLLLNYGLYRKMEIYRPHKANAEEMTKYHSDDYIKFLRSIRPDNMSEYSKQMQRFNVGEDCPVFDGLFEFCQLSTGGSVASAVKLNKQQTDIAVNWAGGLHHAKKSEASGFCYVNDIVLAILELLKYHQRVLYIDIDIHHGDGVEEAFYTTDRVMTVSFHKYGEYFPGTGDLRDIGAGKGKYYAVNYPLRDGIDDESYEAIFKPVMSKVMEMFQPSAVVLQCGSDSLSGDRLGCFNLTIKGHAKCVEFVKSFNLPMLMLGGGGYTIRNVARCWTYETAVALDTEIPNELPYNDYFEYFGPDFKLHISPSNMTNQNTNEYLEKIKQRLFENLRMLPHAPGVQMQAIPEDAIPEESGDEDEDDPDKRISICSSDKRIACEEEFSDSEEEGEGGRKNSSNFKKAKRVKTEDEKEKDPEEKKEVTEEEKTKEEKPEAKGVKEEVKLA
Sequence of Histone deacetylase 2 (Q92769 whole entry): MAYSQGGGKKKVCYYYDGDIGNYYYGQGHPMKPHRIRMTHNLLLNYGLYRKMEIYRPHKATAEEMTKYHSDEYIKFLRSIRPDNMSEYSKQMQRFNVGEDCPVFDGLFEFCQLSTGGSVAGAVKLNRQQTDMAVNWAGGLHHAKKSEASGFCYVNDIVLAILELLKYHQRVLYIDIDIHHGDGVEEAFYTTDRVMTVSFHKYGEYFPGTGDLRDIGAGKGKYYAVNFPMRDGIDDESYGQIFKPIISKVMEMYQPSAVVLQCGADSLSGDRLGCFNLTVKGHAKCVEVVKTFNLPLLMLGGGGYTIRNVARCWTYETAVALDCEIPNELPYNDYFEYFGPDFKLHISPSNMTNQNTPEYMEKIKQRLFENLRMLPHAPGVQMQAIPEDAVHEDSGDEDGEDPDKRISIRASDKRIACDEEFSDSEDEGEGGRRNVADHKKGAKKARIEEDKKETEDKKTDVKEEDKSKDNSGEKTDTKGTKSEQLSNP

Consider `Nc1ccccc1NC(=O)c1ccc(CSc2nccc(C(F)(F)F)n2)cc1`, for which the inhibition of growth at 8 µM in the test with A549 [1] was determined as 95.1%; in the test with SMMC-7721 [3], 80.6%; in the test on HeLa [4], 83.4%; with HCT-116 [5], 93.1%; with A-375 [15], 80.1%. For the same molecule, the IC50 was found to be 1850 nM in the test on NIH3T3; 1995 nM at Histone deacetylase; 1140 nM in the test on HCT-116 [2]; 441 nM on Histone deacetylase 2; 11 nM at Histone deacetylase 1; 274 nM in [6]. The IC50 with A549 [9] was 970 nM; with HeLa [10] it was 1140 nM; with A-375 [11], 1550 nM; in [13], more than 32000 nM; with SMMC-7721 [16], 1890 nM; at Histone deacetylase 8, more than 32000 nM. The inhibition of growth at 2 µM in the test with HCT-116 [7] is 82.7%; in the test on A-375 [8] it was 54.4%; in the test with HeLa [12], 68.3%; in the test with A549 [14], 75.4%; in the test with SMMC-7721 [17], 66.1%.
For `Cc1cc(C)cc(SCc2ccc(C(=O)Nc3ccccc3N)cc2)c1`, the inhibition of growth at 8 µM in the test with A549 [1] was found to be 78.5%; in the test on SMMC-7721 [3], 85.1%; in the test with HeLa [4], 78.8%; in the test with HCT-116 [5], 72.9%; with A-375 [15] it was 74.7%. The IC50 in the test on NIH3T3 stood at 3340 nM; at Histone deacetylase, 10720 nM; in the test with HCT-116 [2] it was 2490 nM; at Histone deacetylase 2, 139 nM; at Histone deacetylase 1 it was 20 nM; in [6], 381 nM. In addition, the IC50 with A549 [9] is 2890 nM; in the test with HeLa [10] it was 2090 nM; in the test on A-375 [11] it was 3670 nM; in test [13] it was more than 32000 nM; with SMMC-7721 [16], 2760 nM; on Histone deacetylase 8, more than 32000 nM. The inhibition of growth at 2 µM in the test with HCT-116 [7] stood at 3.22%; in the test with A-375 [8], 48.5%; in the test with HeLa [12] it was 40.1%; in the test on A549 [14], 33.3%; in the test on SMMC-7721 [17], 29.1%.
As to `Cc1ccc(SCc2ccc(C(=O)Nc3ccccc3N)cc2)cc1`, the inhibition of growth at 8 µM in the test on A549 [1] turned out to be 78.3%; in the test on SMMC-7721 [3], 82.7%; in the test on HeLa [4], 79.2%; in the test with HCT-116 [5] it was 84%; in the test with A-375 [15], 67%. For the same molecule, the IC50 in the test with HCT-116 [2] was 2630 nM; in the test on A549 [9] it was 3270 nM; with HeLa [10], 4250 nM; in the test with A-375 [11], 3700 nM; with SMMC-7721 [16], 3740 nM. Also, the inhibition of growth at 2 µM amounted to 74.8% in the test on HCT-116 [7]; 17.5% in the test with A-375 [8]; 33.8% in the test on HeLa [12]; 40.5% in the test with A549 [14]; 25.1% in the test on SMMC-7721 [17].
